experiment: Toxicity liver stage against HepG2, at 10uM; format: cell-based; parameters: test concentration 10 uM, cell line HepG2-A16-CD81EGFP; settings: human, HepG2-A16-CD81EGFP cells; read-out: INHIBITION
Method in brief: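 Uninfected HepG2-A16-CD81EGFP cells, 3 × 10^3 per well, 1536-well, plated on prespotted compound at 10 μM final, parasite-free screening media added to match infected plates; puromycin 10 μM positive, DMSO 0.5% negative; run in parallel with 48 h PbLuc assay at 37 °C, 5% CO2; viability by CellTiter-Glo luminescence, normalized to controls.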

| SMILES | cytotoxicity at 10 µM [%] |
| --- | --- |
| COCC(=O)N[C@H]1C[C@@H](Cc2cc(CN3CCOCC3)on2)C1(C)C | 0.66 |
| Cc1cc(NC(=O)NCCCSc2nncn2C)no1 | 0.0537 |
| CCOc1nn(CC)cc1-c1nnc(SCC)n1C | 1.81 |
| COCCCNC(=O)c1cn(C(C)C)cc2c(=O)[nH]nc1-2 | -4.45 |
| Cc1cc(C(=O)N(CC(F)(F)F)C2CCOCC2)c(C)o1 | -0.541 |
| O=C(C1CCOCC1)N1CCC2(CCC(C(=O)N3CCCC3)O2)CC1 (stereo unspecified) | 6.41 |
| CCS(=O)(=O)N1CCCC2(CCCC(=O)N2C)C1 (stereo unspecified) | 8.86 |
| CC(=O)N1C[C@H]2CN(CC3CC3)C(=O)[C@H]2C1 | 6.32 |
| CN(C)C(=O)CN1CCC2(CC1)COC2 | 5.53 |
| CCc1c(C)n(CC(=O)OC)c2nc3ccccc3n2c1=O | 1.44 |
| CC1=Nc2c(c(=O)[nH]n2C2CCCC2)C(c2cccc(O)c2)S1 (stereo unspecified) | 4.8 |
| CNc1nc2c(s1)C(c1c(Cl)cccc1Cl)CC(=O)N2 (stereo unspecified) | -10.4 |
| Cc1ccccc1CNCc1cc(Cl)ccc1O | -5.9 |
| O=C1CC(c2ccc3c(c2)OCO3)c2snc(C(=O)O)c2N1 (stereo unspecified) | 4.43 |
| COCc1nc(N(C)C)ncc1C(=O)Nc1ccn(C)n1 | -0.782 |
| CNC(=O)CCc1cc(C2CCCCN2C(C)C)nc(C)n1 (stereo unspecified) | -1.66 |
| CNc1ccc(C2CN(c3cc(C)ncn3)CCO2)nc1 (stereo unspecified) | 7.14 |
| CCC(=O)N1CCC(c2ncc(C(=O)Nc3ccccc3)c(C)n2)C1 (stereo unspecified) | 6.96 |
| CN(C)Cc1cccc(-c2cccnc2C(=O)NCc2ccccn2)c1 | 5.39 |
| COc1cc(CCC(=O)N2CCC(c3cncc(C)n3)CC2)on1 | 4.46 |
| O=S(=O)(CCc1ccccc1)Nc1cc(Cl)ccn1 | -4.81 |

| SMILES | cytotoxicity at 10 µM [%] |
| --- | --- |
| O=C(c1ccc2nncn2c1)N1CCCC1c1noc(C2CC2)n1 (stereo unspecified) | -7.11 |
| COc1cccc(C(=O)NS(=O)(=O)c2cncc(Br)c2)c1OC | 0.684 |
| CN(Cc1cnn(C)c1)C1CCCN(Cc2noc(C3CC3)n2)C1 (stereo unspecified) | -8.44 |
| COCCOc1nc(-c2ccccc2Cl)no1 | 9.4 |
| CC(NCc1cccnc1)c1cc2c(cc1Br)OCCO2 (stereo unspecified) | 2.46 |
| CCNC(=O)CCC(=O)N1CCC(Oc2cc(C)ccc2C)CC1 | -4.59 |
| Cc1c(C(=O)N2CCSCC2)sc2nc(C(F)(F)F)ccc12 | -8.58 |
| CCN(C)C(=O)Nc1cc(F)c(OC)cc1F | -10.4 |
| O=C(CNC(=O)N(Cc1ccoc1)C1CCCCC1)N1CCCC1 | -1.3 |
| Cc1cnn(C2CN(c3ncnc4[nH]ccc34)C2)c1 | 8 |
| CCC(C)CNCC1(S(C)(=O)=O)CCOCC1 (stereo unspecified) | -11.4 |
| Cc1ccc(NC(=O)N2CCCC(N(C)C)C2)c(Br)c1 (stereo unspecified) | -3.51 |
| CC(NCC(=O)N1CCc2sccc2C1)c1ccccc1F (stereo unspecified) | 1.8 |
| CN1CCC(NCC(O)c2cccc(OCc3ccccc3)c2)CC1 (stereo unspecified) | -11.7 |
| Cc1ccc(CNC(CN2CCN(C)CC2)c2ccccc2)cc1 (stereo unspecified) | 9.19 |
| Cc1ccc(NC(=O)NC(C)c2nc[nH]n2)cc1 (stereo unspecified) | -0.665 |
| CC(C)(C)N1CCCN(C(=O)c2csc(S(N)(=O)=O)c2)CC1 | 5.06 |
| N#CCCN(CCC#N)C(=O)CN1CCCC1Cc1cccc(F)c1 (stereo unspecified) | -10.5 |
| Cc1cnn(CCC(=O)N2CCOC(c3nc(C(C)(C)C)n[nH]3)C2)c1 (stereo unspecified) | 5.17 |
| Cc1ccc(C(=O)N(C)Cc2cc(Br)cs2)c(=O)[nH]1 | -0.782 |
| Cc1ccc(C(=O)N(C)Cc2cscn2)c(=O)[nH]1 | -7.69 |

| SMILES | cytotoxicity at 10 µM [%] |
| --- | --- |
| CCc1nnc2n1CCN(C(=O)c1ccc3[nH]cnc3c1)C2 | -19.1 |
| Cn1nccc1-c1cnc2n1CCC21CCN(C(=O)C2(C)CC2)CC1 | -123 |
| CS(=O)(=O)NC[C@]12COC[C@H]1CN(C(=O)C1CCSCC1)C2 | -112 |
| COCCN(C)Cc1cn(C)nc1-c1ccc2c(c1)OCCO2 | -0.65 |
| CC(C)[C@H]1CN(CC2CCC2)C[C@@H]1NC(=O)c1ccc(=O)[nH]c1 | -7.85 |
| COCCCC1(C(=O)O)CCCN(Cc2ccccc2C)C1 (stereo unspecified) | -4.58 |
| Cc1ccc2oc(CN3CCn4nc(CCC(=O)O)cc4C3)c(C)c2c1 | -5.56 |
| Cc1nc(N(C)C)nc(-c2cccc(-c3ccn(CCCO)n3)c2)c1C | -6.51 |
| CN(CCCN1CCCCCC1)C(=O)c1ccccc1NCC(=O)O | -4.84 |
| O=c1c2cccnc2ccn1Cc1nccn1C1CC1 | -4.87 |
| CC(C)c1cc(C(=O)NCCN2CCCCC2CO)on1 (stereo unspecified) | 2.07 |
| Cc1cccnc1[C@H](C)NC(=O)c1cccc(CC2CCNCC2)c1 | -5.22 |
| Cn1ncc2c(NCC3CCS(=O)(=O)C3)nc(C3CCCC3)nc21 (stereo unspecified) | -5.1 |
| Cc1ccsc1[C@@H]1CCN(C(=O)CCc2cc(O)no2)C[C@H]1O | -4.73 |
| CCc1nn(C)c(Cl)c1CN1CCCC2(C1)CN(C)C(=O)O2 (stereo unspecified) | 5.44 |
| CCc1ccccc1C(=O)N1C[C@@H](CN2CCOCC2)[C@@H](CO)C1 | -0.125 |
| COc1cccc(OCc2cc(C(=O)NC[C@@H]3CCCN3)n[nH]2)c1 | 0.732 |
| CCOc1ccc(C(=O)CCC(=O)NCCc2nncn2CC)cc1C | -10.7 |
| O=C1O[C@@H]2CN(Cc3ccccn3)C[C@@H]2N1CCCc1ccc(F)cc1 | -0.687 |
| CCN(Cc1cnn(C)c1)C[C@H]1CC[C@@H](Cc2cccc(CN)c2)O1 | -0.189 |
| CCc1nc(C)sc1CN1C[C@@H](C)[C@@](C)(O)C1 | -1.47 |

| SMILES | cytotoxicity at 10 µM [%] |
| --- | --- |
| CN(Cc1ccccc1)C(=O)CCN1CCC2(CC1)[C@H](O)C[C@@H]2O | -7.55 |
| CCC(Cn1ccnc1)n1cnc2c(C)csc2c1=O (stereo unspecified) | -4.34 |
| COCc1nc2ncc3c(=O)n(-c4ccc(OC)cc4)ccc3n2n1 | 8.1 |
| COCCOC1CCN(C(C(=O)O)c2ccc3c(c2)OCO3)CC1 (stereo unspecified) | 9.07 |
| Cc1c(CN2CCC(C(=O)O)(n3ccnc3)CC2)oc2ccccc12 | -4.86 |
| Cc1cncc(C(=O)N2CCCC(O)(CO)C2)c1 (stereo unspecified) | 2.09 |
| CC(C)CCN1CC2(CCCN(C(=O)c3cscn3)C2)CCC1=O (stereo unspecified) | -13.9 |
| CN(CCO)Cc1nnc(C2CCN(C(=O)C(C)(C)C)CC2)n1C | 22.6 |
| Cc1cccnc1CNCC1(O)CCCN(CC2CCCCC2)C1=O (stereo unspecified) | -2.37 |
| CC(C)c1nn(C)c(N(C)C)c1CNCc1cccnc1N(C)C | -8.66 |
| CC(=O)N1CC2(CCNCC2)c2cc(Cl)ccc21 | -0.655 |
| Cc1ncsc1CN1C[C@@H]2COC[C@]2(CNC(=O)c2ccco2)C1 | -73.8 |
| CN(C)C(=O)CN1CC[C@@H]2O[C@@H](COCc3cccnc3)CC[C@@H]21 | -67.2 |
| CNC(=O)CN1CCCC12CCN(C(=O)c1cccc(F)c1)CC2 | 6.62 |
| CCN1CC[C@@]2(C(=O)N3CCOCC3)CCN(C(=O)C(C)C)CC[C@@H]12 | -11.5 |
| O=C1C[C@H]2[C@@H](CCN2Cc2ccccn2)N1CCN1CCOCC1 | -1.45 |
| CCc1ccc(NC(=O)N2C[C@@H]3C[C@H](C(=O)NC)[C@H](C2)O3)cc1 | 5.4 |
| Nc1ncccc1CN1C[C@H]2CC[C@@H](C1)N(CC1CC1)C2=O | -0.956 |

From ChEMBL document CHEMBL4513216, “Probing the Open Global Health Chemical Diversity Library for Multistage-Active Starting Points for Next-Generation Antimalarials” (ACS Infect Dis, 2020)
